In the library only some 1.7% were active in any assay of this set; here they are far more common.
IDE inh = human IDE inhibitors in live cells, primary screen, fluorescence polarization, HEK cells, FAbetaB substrate; Insulin-degrading enzyme (Homo sapiens), P14735; FAbetaB cleavage; inhibition, % at 5.59 µM; actives 0.41% (n = 320,000);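 active means percent inhibition above the average of all tested compounds plus 3 SD, set per screening campaign, cut at about 16% in these data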;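 further: IDE supplied by intact live HEK cells; FP after avidin binding of uncleaved biotin substrate so inhibition keeps polarization high; 0% = DMSO wells and 100% = 60 µM reference IDE inhibitor Ii1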
Target sequence (P14735 whole entry, looked up): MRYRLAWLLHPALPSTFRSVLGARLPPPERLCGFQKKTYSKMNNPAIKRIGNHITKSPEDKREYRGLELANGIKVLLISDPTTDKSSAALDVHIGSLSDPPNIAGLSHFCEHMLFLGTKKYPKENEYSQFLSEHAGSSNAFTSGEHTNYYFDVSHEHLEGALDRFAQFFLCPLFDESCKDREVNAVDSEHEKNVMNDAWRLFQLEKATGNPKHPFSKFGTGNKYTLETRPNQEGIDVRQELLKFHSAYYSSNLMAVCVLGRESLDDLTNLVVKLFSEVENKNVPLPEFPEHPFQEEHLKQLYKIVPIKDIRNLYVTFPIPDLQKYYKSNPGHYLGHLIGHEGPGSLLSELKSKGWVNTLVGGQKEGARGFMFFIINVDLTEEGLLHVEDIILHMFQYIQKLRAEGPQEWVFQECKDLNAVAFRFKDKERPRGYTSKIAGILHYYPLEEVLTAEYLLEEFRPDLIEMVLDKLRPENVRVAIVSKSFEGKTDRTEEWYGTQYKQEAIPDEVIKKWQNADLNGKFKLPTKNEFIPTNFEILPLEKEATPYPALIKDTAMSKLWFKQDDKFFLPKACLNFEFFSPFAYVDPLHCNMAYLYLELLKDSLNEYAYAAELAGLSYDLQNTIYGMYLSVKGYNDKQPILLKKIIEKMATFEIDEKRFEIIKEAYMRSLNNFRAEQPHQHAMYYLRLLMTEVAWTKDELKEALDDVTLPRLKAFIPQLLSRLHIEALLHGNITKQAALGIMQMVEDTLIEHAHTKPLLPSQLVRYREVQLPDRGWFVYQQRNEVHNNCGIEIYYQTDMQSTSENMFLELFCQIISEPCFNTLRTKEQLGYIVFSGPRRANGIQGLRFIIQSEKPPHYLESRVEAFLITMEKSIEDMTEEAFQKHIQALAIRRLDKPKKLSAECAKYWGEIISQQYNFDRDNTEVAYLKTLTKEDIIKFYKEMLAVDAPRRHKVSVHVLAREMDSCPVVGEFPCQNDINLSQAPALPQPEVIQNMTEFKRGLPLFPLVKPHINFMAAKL
TPT1 inhibitor = Candida albicans TPT1 enzyme inhibitors, primary screen, biochemical, fluorescence polarization; recombinant caTPT1, FP RNA substrate dephosphorylation; AID 1962, 2009; inhibition, % at 5 µM; tRNA 2'-phosphotransferase TPT1 (Candida albicans SC5314); actives 0.81% (n = 300,000);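 active means inhibition above the mean of all tested compounds plus 3 SD, set per screening campaign, cut at about 24% in these data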;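 further: plate controls were DMSO alone for no effect and ferristatin control at 100 nM for full effect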
CSN deneddyl inh = inhibitors of CSN-mediated cullin deneddylation, primary screen, biochemical, fluorescence polarization, uHTS | AID 651999, 2013 | COP9 signalosome complex subunit 5 (Homo sapiens), Q92905 | inhibition, % at 12.5 µM | Purified CSN, SCF-Nedd8-OG deneddylation | actives 0.38% (n = 360,000);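 active means pattern-corrected inhibition above about 35%, with an unprinted fluorescence ratio check between 0.5 and 1.5, limit read from the data, passing the limit was not always enough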;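 further: 0% = enzyme with substrate and 100% = substrate without enzyme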
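Assay system: purified human Csn5 enzyme expressed in HEK293T cells; Input: 0.24 nM Csn5 enzyme, final concentration; Reagent: 10 nM SCFSkp2-Nedd8OG; Compound dosing: 12.5 µM single point; Times: reaction 90 min, room temperature; Technique: fluorescence polarization readout.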
IDE act = human IDE activators in live cells, primary screen, fluorescence polarization, HEK cells, FAbeta-B substrate | Insulin-degrading enzyme (Homo sapiens), P14735 | FAbeta-B cleavage; 0% vehicle, 100% cell-free pure enzyme wells | activation, % at 5.96 µM | actives 0.073% (n = 340,000);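 active means activation above the mean of all tested compounds plus 3 SD, set per screening campaign, cut at about 17% in these data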
Rpn11 block = Rpn11 (PSMD14) deubiquitinase inhibitors, primary screen, biochemical, fluorescence polarization, uHTS; human 26S proteasome, Ub4-pepOG fluorescence polarization; 20S core pre-blocked with epoxomicin; actives 0.59% (n = 360,000); AID 588493, 2011; 26S proteasome non-ATPase regulatory subunit 14 (Homo sapiens), O00487; calls only at 20 µM;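 active means inhibition at 20 µM, scaled to each plate's controls, above about 33%, limit read from the data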
HNF4A DNA FP = change in binding of human HNF4A to DNA, primary screen, biochemical, fluorescence polarization, FITC-DNA | 1 h | activity change, % at 10 µM | actives 0.3% (n = 360,000) | AID 1224865, 2016; in the data active means activity change above about 30%, passing the limit was not always enough
Rpn11 inh conf = Rpn11 (PSMD14) deubiquitinase inhibitors, confirmation, biochemical, fluorescence polarization, single concentration | shares compounds with Rpn11 block | purified human 26S proteasome, Ub4-pepOG fluorescence polarization; proteasome pretreated with epoxomicin | inhibition, % at 20 µM | actives 29% (n = 1,900) | AID 602318, 2012
MMP-2 counter = MMP-2 enzyme inhibition, confirmation, counter-screen for RPN11 inhibitor project, biochemical, fluorescence, single concentration; shares compounds with Rpn11 block; recombinant MMP-2, FRET peptide cleavage fluorescence; inhibition, % at 20 µM; actives 4% (n = 1,900); AID 602330, 2012;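 further: human MMP-2 activated beforehand with APMA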
Thrombin FP = bovine thrombin protease inhibition, confirmation, counter-screen for Rpn11 inhibitor project, biochemical, fluorescence polarization, single concentration; shares compounds with Rpn11 block; bovine thrombin cleavage of Ub4-pepOG; inhibition, % at 20 µM; actives 13% (n = 1,900); AID 602333, 2012;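 active means mean inhibition at least 40% at 20 µM, or signal 3 deviations below plate average, so some actives read negative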;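 further: plate controls were thrombin with DMSO for no effect and buffer wells lacking thrombin for full effect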
Numbers without * were called inactive; i = inactive; nt = not tested or not shown; + = active, no number. Unless noted, no stated cut-off is given here; in the data, active means inhibition above about 40%; inactive means the rest.

SMILES	IDE inh	TPT1 inhibitor	CSN deneddyl inh	IDE act	Rpn11 block	HNF4A DNA FP	Rpn11 inh conf	MMP-2 counter	Thrombin FP
Cc1ccc(-c2c(C#N)c(N)n3c(nc4ccccc43)c2C#N)cc1	0.5	22.1	15.8	-6.6	+	10.4	63.3*	2.8	82.1*
Cc1c(OCC(N)=O)ccc2c(-c3ccccc3)cc(=O)oc12	2.9	1.2	1.8	1.0	+	-0.4	47.3*	-25.2	2.9
CCOC(=O)/C=c1/s/c(=C/c2ccc3cc(OC)ccc3c2)c(=O)n1CC(=O)NCC1CCCO1 (configuration not stated)	nt	nt	24.4	5.7	nt	34.1	nt	nt	nt
CCOC(=O)C1=C(c2ccccc2)NC(=O)NC1c1cc(Cl)c(O)c(OC)c1 (configuration not stated)	-1.6	3.6	2.3	-5.2	i	-5.7	nt	nt	nt
CNC(=O)/C(C#N)=C1/SC(Cc2ccc(F)cc2)C(=O)N1c1ccccc1 (configuration not stated)	12.1	-4.7	-0.7	-3.3	i	0.7	nt	nt	nt
Cc1cc(N(C)C)ccc1N=Nc1ccc(N)cc1	4.1	13.8	14.3	-3.6	+	25.4	35.2	5.3	28.4
Cc1nc(N2CCOCC2)nc(Oc2ccccc2)c1[N+](=O)[O-]	7.6	-5.4	2.2	4.9	i	0.5	nt	nt	nt
Cn1c2ccccc2c(=O)c2c(=O)n(C3CCCCCC3)c(C3CCCCC3)nc21	nt	nt	-5.2	6.2	+	67.0*	-3.9	-40.0	-6.9
O=C(CCC(=O)c1cccs1)OCC(=O)N1CCN(C(=O)c2ccco2)CC1	8.0	-4.8	1.4	1.7	+	35.0*	-3.5	-20.1	-7.5
Cc1ccc(OCc2ccc(C(=O)Nc3ccc(C(N)=O)cc3)o2)c([N+](=O)[O-])c1	1.5	-0.4	21.6	-0.2	+	10.0	12.6	-36.5	7.3
COC(=O)C1C(=O)C(C(=O)c2ccc([N+](=O)[O-])cc2)C(=O)CC1(C)C (configuration not stated)	4.0	0.6	-1.3	4.0	i	-2.9	nt	nt	nt
COc1ccccc1CC(=O)OCC(=O)N1CCN(c2ccc(F)cc2)CC1	-2.3	nt	-4.3	0.8	i	-6.9	nt	nt	nt
Cc1cc(C(=O)NCc2ccc3c(c2)OCO3)c(C)o1	2.6	-1.4	2.7	7.0	i	-0.1	nt	nt	nt
Cn1cc([C@@H]2C[C@H]3CN(Cc4cccc(Cl)c4)C(=O)[C@]34CCCN24)c2ccccc21	0.7	21.9	12.9	0.4	+	24.9	53.1*	-26.3	65.3*
Cc1ccc(Cl)cc1NC(=O)c1cnn2c1NC(c1ccco1)CC2C(F)(F)F (configuration not stated)	-4.0	9.9	16.5	-6.6	+	11.0	-14.9	-5.5	-42.7
Cc1noc2ncnc(Oc3ccccc3Cl)c12	-2.1	-1.9	8.9	4.4	i	0.4	nt	nt	nt
COc1ccc2c(c1)C1=NN(/C(C)=C/C(C)=O)C(c3cccc(F)c3)C1CC2 (configuration not stated)	-0.2	15.2	5.4	-4.4	+	29.0	15.2	-0.2	7.5

Screening results from PubChem BioAssay.
